Assay results: ChEMBL document CHEMBL1153726, “Synthesis and anticancer activity of sclerophytin-inspired hydroisobenzofurans” (Bioorg Med Chem Lett, 2009)

Legend:
Type in all cases: functional
[1] = system: HL-60(TB); assay: Growth inhibition of human HL-60(TB) cells at 10 nM after 96 hrs by MTT assay; design: scale not given: the % may be the effect or the level left
[2] = system: A498; assay: Growth inhibition of human A498 cells at 1 nM after 96 hrs by MTT assay; design: scale not given: the % may be the effect or the level left
[3] = system: SK-OV-3; assay: Growth inhibition of human SKOV3 cells at 1 nM after 96 hrs by MTT assay; design: scale not given: the % may be the effect or the level left
[4] = system: LOX IMVI; assay: Growth inhibition of human LOXIMVI cells at 1 nM after 96 hrs by MTT assay; design: scale not given: the % may be the effect or the level left
[5] = system: U-251; assay: Growth inhibition of human U251 cells at 1 nM after 96 hrs by MTT assay; design: scale not given: the % may be the effect or the level left
[6] = system: HOP-62; assay: Growth inhibition of human HOP62 cells at 1 nM after 96 hrs by MTT assay; design: scale not given: the % may be the effect or the level left
[7] = system: MOLT-4; assay: Growth inhibition of human MOLT4 cells at 1 nM after 96 hrs by MTT assay; design: scale not given: the % may be the effect or the level left
[8] = system: MCF7; assay: Growth inhibition of human MCF7 cells at 10 uM after 96 hrs by MTT assay; design: scale not given: the % may be the effect or the level left
[9] = system: SK-MEL-28; assay: Growth inhibition of human SK-MEL-28 cells at 10 uM after 96 hrs by MTT assay; design: scale not given: the % may be the effect or the level left
[10] = system: LOX IMVI; assay: Growth inhibition of human LOXIMVI cells at 10 uM after 96 hrs by MTT assay; design: scale not given: the % may be the effect or the level left
[11] = system: HCC 2998; assay: Growth inhibition of human HCC2998 cells at 10 uM after 96 hrs by MTT assay; design: scale not given: the % may be the effect or the level left
[12] = system: SR; assay: Growth inhibition of human SR cells at 10 uM after 96 hrs by MTT assay; design: scale not given: the % may be the effect or the level left
[13] = system: K562; assay: Growth inhibition of human K562 cells at 10 uM after 96 hrs by MTT assay; design: scale not given: the % may be the effect or the level left
[14] = system: SF-268; assay: Growth inhibition of human SF268 cells at 10 nM after 96 hrs by MTT assay; design: scale not given: the % may be the effect or the level left
[15] = system: KM12; assay: Growth inhibition of human KM12 cells at 10 nM after 96 hrs by MTT assay; design: scale not given: the % may be the effect or the level left
[16] = system: KM12; assay: Growth inhibition of human KM12 cells after 96 hrs by MTT assay; conditions: KM12, 96 h
Method in brief: (§1)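 Run in the NCI 60 human tumour cell line panel as a five-dose assay. GI50 and LC50 were reported for each cell line.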

[17] = system: MDA-MB-435; assay: Growth inhibition of human MDA-MB-435 cells after 96 hrs by MTT assay; conditions: MDA-MB-435, 96 h; method in brief: as §1
[18] = system: UACC-257; assay: Growth inhibition of human UACC257 cells after 96 hrs by MTT assay; conditions: UACC-257, 96 h
Method in brief: (§2)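 Tested in the NCI 60-cell-line panel in five-dose format; GI50 and LC50 values reported for each cell line.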

[19] = system: TK-10; assay: Growth inhibition of human TK10 cells after 96 hrs by MTT assay; conditions: TK-10, 96 h; method in brief: as §2
[20] = system: UO-31; assay: Growth inhibition of human UO31 cells after 96 hrs by MTT assay; conditions: UO-31, 96 h; method in brief: as §2
[21] = system: CAKI-1; assay: Growth inhibition of human Caki1 cells at 10 uM after 96 hrs by MTT assay; design: scale not given: the % may be the effect or the level left
[22] = system: COLO 205; assay: Growth inhibition of human COLO205 cells after 96 hrs by MTT assay; conditions: COLO 205, 96 h
[23] = system: T47D; assay: Growth inhibition of human T47D cells at 1 uM after 96 hrs by MTT assay; design: scale not given: the % may be the effect or the level left
[24] = system: DU-145; assay: Growth inhibition of human DU145 cells at 1 uM after 96 hrs by MTT assay; design: scale not given: the % may be the effect or the level left
[25] = system: CAKI-1; assay: Growth inhibition of human Caki1 cells at 1 uM after 96 hrs by MTT assay; design: scale not given: the % may be the effect or the level left
[26] = system: OVCAR-8; assay: Growth inhibition of human OVCAR8 cells at 1 uM after 96 hrs by MTT assay; design: scale not given: the % may be the effect or the level left
[27] = system: UO-31; assay: Growth inhibition of human UO31 cells at 100 nM after 96 hrs by MTT assay; design: scale not given: the % may be the effect or the level left
[28] = system: TK-10; assay: Growth inhibition of human TK10 cells at 100 nM after 96 hrs by MTT assay; design: scale not given: the % may be the effect or the level left
[29] = system: RXF 393; assay: Growth inhibition of human RXF393 cells at 100 nM after 96 hrs by MTT assay; design: scale not given: the % may be the effect or the level left
[30] = system: HCC 2998; assay: Growth inhibition of human HCC2998 cells at 100 nM after 96 hrs by MTT assay; design: scale not given: the % may be the effect or the level left
[31] = system: NCI-H522; assay: Growth inhibition of human NCI-H522 cells at 100 nM after 96 hrs by MTT assay; design: scale not given: the % may be the effect or the level left
[32] = system: NCI-H226; assay: Growth inhibition of human NCI-H226 cells at 100 nM after 96 hrs by MTT assay; design: scale not given: the % may be the effect or the level left
[33] = system: HL-60(TB); assay: Growth inhibition of human HL-60(TB) cells at 100 nM after 96 hrs by MTT assay; design: scale not given: the % may be the effect or the level left
[34] = system: UACC-257; assay: Growth inhibition of human UACC257 cells at 10 nM after 96 hrs by MTT assay; design: scale not given: the % may be the effect or the level left
[35] = system: HCT-15; assay: Growth inhibition of human HCT15 cells at 10 nM after 96 hrs by MTT assay; design: scale not given: the % may be the effect or the level left
[36] = system: SNB-75; assay: Growth inhibition of human SNB75 cells at 1 uM after 96 hrs by MTT assay; design: scale not given: the % may be the effect or the level left
[37] = system: SNB-19; assay: Growth inhibition of human SNB19 cells at 1 uM after 96 hrs by MTT assay; design: scale not given: the % may be the effect or the level left
[38] = system: SF-539; assay: Growth inhibition of human SF539 cells at 1 uM after 96 hrs by MTT assay; design: scale not given: the % may be the effect or the level left
[39] = system: SW-620; assay: Growth inhibition of human SW620 cells at 1 uM after 96 hrs by MTT assay; design: scale not given: the % may be the effect or the level left
[40] = system: KM12; assay: Growth inhibition of human KM12 cells at 1 uM after 96 hrs by MTT assay; design: scale not given: the % may be the effect or the level left
[41] = system: COLO 205; assay: Growth inhibition of human COLO205 cells at 1 uM after 96 hrs by MTT assay; design: scale not given: the % may be the effect or the level left
[42] = Growth inhibition of human RPMI8266 cells at 1 uM after 96 hrs by MTT assay; design: scale not given: the % may be the effect or the level left
[43] = read-out: Log10GI50 (converted)
[44] = read-out: Log10LC50 (converted)
[45] = read-out: LC50 (the source's name)

In the case of `C=C(C)[C@H]1CC=C(C)C2=CO[C@@H](c3ccccc3F)[C@@H]21`, the Activity [1] was 104%, the Activity [2] was 82% and the Activity [3] was 98%. It also gave an Activity [4] of 97%, an Activity [5] of 98% and an Activity [6] of 95%. For the same compound, the Activity [7] was 106%, the Activity [8] was 93.7% and the Activity [9] was 110.2%. For the same compound, the Activity [10] was 89.75%, the Activity [11] was 115.46% and the Activity [12] was 62.58%. For the same compound, the Activity [13] was 67.84%, the Activity [14] was 94% and the Activity [15] was 93%. For the same compound, the GI50 ([16]; read-out: GI50) was 4.02 µM, the LC50 ([16]; read-out: LC50) was 40.4 µM and the GI50 [16, 43] was 3.98 µM. The LC50 [16, 44] was 40.7 µM, the TGI ([16]; read-out: Log10TGI (converted)) was 15.8 µM and the TGI ([16]; read-out: TGI) was 15.7 µM. For the same compound, the GI50 ([17]; read-out: GI50) was 2.65 µM, the LC50 ([17]; read-out: LC50) was 66.3 µM and the GI50 [17, 43] was 2.63 µM. For the same compound, the LC50 [17, 44] was 66.1 µM, the TGI ([17]; read-out: Log10TGI (converted)) was 11.5 µM and the TGI ([17]; read-out: TGI) was 11.4 µM. For the same compound, the GI50 ([18]; read-out: GI50) was 6.71 µM, the CC50 [18, 45] was 50.9 µM and the GI50 [18, 43] was 6.76 µM. For the same compound, the CC50 [18, 44] was 51.3 µM, the TGI ([18]; read-out: Log10TGI (converted)) was 21.4 µM and the TGI ([18]; read-out: TGI) was 21.3 µM. For the same compound, the GI50 ([19]; read-out: GI50) was 8.93 µM, the CC50 [19, 45] was 88.9 µM and the GI50 [19, 43] was 8.91 µM. The CC50 [19, 44] was 89.1 µM, the TGI ([19]; read-out: Log10TGI (converted)) was 28.8 µM and the TGI ([19]; read-out: TGI) was 29.1 µM. It also gave a GI50 ([20]; read-out: GI50) of 6.32 µM, a CC50 [20, 45] of 49.2 µM and a GI50 [20, 43] of 6.31 µM. The CC50 [20, 44] was 49 µM, the TGI ([20]; read-out: Log10TGI (converted)) was 20.9 µM and the TGI ([20]; read-out: TGI) was 20.8 µM. It also gave an Activity [21] of -25%, a GI50 ([22]; read-out: GI50) of 9.77 µM and a CC50 [22, 45] of 46.3 µM. The GI50 [22, 43] was 9.77 µM, the CC50 [22, 44] was 46.8 µM and the TGI ([22]; read-out: Log10TGI (converted)) was 21.4 µM. It also gave a TGI ([22]; read-out: TGI) of 21.5 µM, an Activity [23] of 2% and an Activity [24] of 37%. It also gave an Activity [25] of 37%, an Activity [26] of 59% and an Activity [27] of 81%. For the same compound, the Activity [28] was 92%, the Activity [29] was 84% and the Activity [30] was 97%. The Activity [31] was 71%, the Activity [32] was 75% and the Activity [33] was 92%. For the same compound, the Activity [34] was 90%, the Activity [35] was 95% and the Activity [36] was 35%. The Activity [37] was 54%, the Activity [38] was 43% and the Activity [39] was 23%. For the same compound, the Activity [40] was 24%, the Activity [41] was 50% and the Activity [42] was -52%.
